The data set can be described thus: Toxicity liver stage against HepG2, at 10uM. The data set is classed as cell-based. The arrangement: test concentration 10 uM, cell line HepG2-A16-CD81EGFP. The following applies: human, HepG2-A16-CD81EGFP cells; read-out: INHIBITION
Put shortly: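 Uninfected HepG2-A16-CD81EGFP cells, 3 × 10^3 per well, 1536-well, plated on prespotted compound at 10 μM final, parasite-free screening media added to match infected plates; puromycin 10 μM positive, DMSO 0.5% negative; run in parallel with 48 h PbLuc assay at 37 °C, 5% CO2; viability by CellTiter-Glo luminescence, normalized to controls.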
As to `CC(C)C(=O)NC1CCCN(C(=O)c2ccccc2O)C1` (stereo not given), the cytotoxicity at 10 µM is -2.55%.
On to `CC(=O)N1CCN(c2cnnc(N3CCCC3)c2)CC1`, for which the cytotoxicity at 10 µM was found to be 8.19%.
`Cc1ccnc(NC(=O)C2CCN(CCCn3ccnc3C)CC2)c1`: the cytotoxicity at 10 µM is -58.2%.
As for `COc1cccc(CNc2nc(O)cc(C3CC(=O)N(C)C3)n2)c1` (stereo not given), the figure is -2.24%.
As to `c1cncc(-c2nnc([C@H]3CCN(CC4CC4)C3)o2)c1`, the cytotoxicity at 10 µM turned out to be 9.06%.
Then `Cc1cccc(N2CCC3(CCCN(C(=O)c4cccnc4)C3)CC2)n1`, with 3.77%; and `O=C(c1ccccc1F)N1CC2(CCNCC2)c2cc(Cl)ccc21`, with -3.31%; and `O=C(N1CCCC1)N1CCC2(CC1)CN(c1cccnc1)C(=O)CO2`, with -99.6%.
Then `O=C(O)CCCNC(=O)N1CCc2c([nH]c3ccc(Cl)cc23)C1`, with 8.13%; and `COC[C@@H]1CCCN1C(=O)CCc1c(C)nn(C)c1C`, with 5.01%.
Regarding `CS(=O)(=O)CCN1CC(c2ccccc2)(c2ccccc2)CCC1=O`, the cytotoxicity at 10 µM came to 0.623%.
As to `Cc1noc(C[C@@H]2COC[C@H]3CN(S(=O)(=O)C4CC4)C[C@@H]23)n1`, the cytotoxicity at 10 µM was 8.37%.
As to `O=C(Cn1ncc(N2CCCC2)cc1=O)Nc1ccc2nccnc2c1`, the cytotoxicity at 10 µM came to 1.83%.
Then `OCCN1CCC(CNCCOCC(F)(F)F)CC1`, with -0.903%; and `COc1ccccc1-n1c(O)cc(C)c(C#N)c1=O`, with 2.74%.
As to `Cc1ncccc1C(=O)Nc1cccc(OCC(F)F)n1`, the cytotoxicity at 10 µM was -7.79%.
As for `c1ccc(N2CCOC3(CCCN(c4nncs4)C3)C2)nc1` (stereo not given), the figure is 9.17%.
Then `Cc1ccccc1C(CC(=O)NCC(N)=O)c1ccccc1` (stereo not given), with 5.17%; and `CC(O)CC(C)(C)CNC(=O)Nc1cnn(-c2ccccc2F)c1` (stereo not given), with -3.27%; and `O=C(NN1CCCc2ccccc21)c1c[nH]c(=O)[nH]1`, with 8.73%.
Then `Cc1cc(NC(=O)CN2CCn3c(nnc3C(C)C)C2)no1`, with -1.11%; and `CCOCC(O)CN1CCN(C(=O)c2ccc3c(c2)COC3)CC1` (stereo not given), with -0.0716%; and `Cc1nc(CC(=O)N2CCN(C)CC2c2ccccc2)cs1` (stereo not given), with 3.49%.
With `O=C1CC[C@H]2CN(Cc3cccnc3)CC[C@H]2N1CCc1c[nH]cn1`, the cytotoxicity at 10 µM is -1.36%.
As for `Cc1ccnc(N2CCC(C(N)=O)CC2)n1`, the figure is -18.3%.
As to `N[C@H]1c2ccccc2C[C@@H]1NC(=O)C1CCN(Cc2ccco2)CC1`, the cytotoxicity at 10 µM was -8.57%.
Turning to `Cc1ncsc1CNC(=O)N(Cc1ccccc1)CC(C)(C)O`, the cytotoxicity at 10 µM was -10.2%.
As for `COc1ccc2c(c1)CN(Cc1nc3ccsc3c(=O)[nH]1)CC2`, the figure is -4.64%; as for `CCOc1ccc(NC(=O)N2CCOC(C(N)=O)C2)cc1Cl` (stereo not given), -140%.
As for `CNC(=O)c1ccc(C2CN(C(=O)c3coc(C)n3)CCO2)nc1` (stereo not given), the figure is -7.69%; as for `COc1ccc(N2CCN(C(=O)COc3c(C)occc3=O)CC2)cc1`, -2.67%.
Then `CCOCc1cnc2n1CCN(C(=O)Cc1ccccn1)C2C` (stereo not given), with 8.04%.
With `Clc1ccccc1-c1cc(CNc2ncnc3c2CCNCC3)no1`, the cytotoxicity at 10 µM is 24.6%.
As for `CNc1nc(C)c(C(=O)N2CCCCC2CN2CCCCCC2)s1` (stereo not given), the figure is -2.5%.
Then `Cc1nc(C)n(CC2CCCN2Cc2nc(-c3cccs3)no2)n1` (stereo not given), with -4.02%; and `CC(C)C(NC(=O)Nc1cnn(CC(N)=O)c1)c1ccc(Cl)cc1` (stereo not given), with 7.51%.
Then `Cc1cnc(CN(C)C2CCN(Cc3nc4c(F)cccc4[nH]3)C2)o1` (stereo not given), with 2.53%.
With `O=C(C1CC1)N1CCC2(COCc3cnc(NCc4ccco4)nc32)C1` (stereo not given), the cytotoxicity at 10 µM is -1.08%.
As for `O=C(c1c2c(NCC3CC3)ncnc2n2ccccc12)N1CCOCC1`, the cytotoxicity at 10 µM was determined as 9.82%.
As for `Cc1cc(C)n(CC2CCCCN2CCc2ccncc2)n1` (stereo not given), the cytotoxicity at 10 µM was -7.07%.
For `O=C(NCc1ccccc1)N1CCC(Oc2ncccc2Cl)CC1`, the cytotoxicity at 10 µM is 17%.
Then `CCOC(=O)[C@@H]1[C@@H](c2ccccc2)CN2CCN(S(C)(=O)=O)C[C@H]12`, with 0.227%.
Then `CCc1ccc(C(=O)N2CCCC(CNS(C)(=O)=O)C2)o1` (stereo not given), with -19.7%.
As for `CCOCC1CN(Cc2ccoc2)Cc2cn(CC3CC3)nc21` (stereo not given), the figure is 12.1%; as for `CC(C)(C)c1nnc(CN2CCCC(c3cc(C(N)=O)[nH]n3)C2)o1` (stereo not given), -7.89%.
Turning to `CCNC(=O)N1C[C@@H]2OCC(=O)N(Cc3cccnc3)[C@@H]2C1`, the cytotoxicity at 10 µM is 7.95%.
With `CCC(=O)Nc1nnc(CCOc2cccc(OC)c2)s1`, the cytotoxicity at 10 µM was 5.73%.
As to `O=C(c1ccsc1)N1CCO[C@@H]2CN(Cc3cccs3)C[C@@H]2C1`, the cytotoxicity at 10 µM is -133%.
Take `Cc1nc(NC(=O)NCCCN2CCC(C(N)=O)CC2)sc1C`: the cytotoxicity at 10 µM was 0.902%.
Then `O=C1CCCN1CCN1CC=C(c2cnn(C3CCS(=O)(=O)C3)c2)CC1` (stereo not given), with -0.36%; and `N#Cc1cc(F)c(NCc2ccc(F)cc2)c(F)c1`, with -57%; and `COCC(=O)N1CC[C@@H]2O[C@@H](COCC3CCOCC3)CC[C@@H]21`, with 0.718%.
As for `Cc1ccc(CN(CCCn2ccnc2)Cc2cccs2)s1`, the figure is -17.6%; as for `CC(C)CC1SCC(=O)Nc2c1cnn2C1CCCC1` (stereo not given), -2.17%; as for `CC(=O)N1CCC2(CC1)[C@@H]1CN(Cc3cccnc3)C[C@@H]1C(=O)N2C`, 4.73%.
On to `Cc1nc(C2CCCN(C(=O)c3sccc3C3CC3)C2)no1` (stereo not given), for which the cytotoxicity at 10 µM was -3.74%.
As for `CNS(=O)(=O)c1cc(C(=O)N(C)Cc2sccc2C)c(C)o1`, the figure is -8.43%.
Then `O=S(=O)(N1CCCCCC1)N1CCc2sccc2C1`, with -5.6%.
Then `CCc1cc(N[C@@H](CC(C)C)C(N)=O)n2nc(C)c(C)c2n1`, with 7.33%; and `Cc1nn(CC(C)C)c(N(C)C)c1CNCc1ccc2c(c1)OCO2`, with -1.05%.
Turning to `Cc1csc(N2CCN(C(=O)Cc3ccc(C)s3)CC2)n1`, the cytotoxicity at 10 µM is -7.05%.
For `CC(C)NC(=O)N1CCN2C(=O)OC[C@H]2C1`, the cytotoxicity at 10 µM stood at 4.62%.
As for `O=C(N1CCCO1)[C@]12COC[C@H]1CN(Cc1nccs1)C2`, the figure is 9.31%; as for `CC1(c2ccc(Br)cc2)CC(=O)N(CC(N)=O)C1=O` (stereo not given), 2.05%; as for `c1csc(CCNc2nc(-c3ccncc3)nc3c2CCNCC3)c1`, -165%.
As for `Cc1nc2n(n1)CC(NCc1nc3ccccc3o1)CC2` (stereo not given), the cytotoxicity at 10 µM was -0.608%.
Consider `O=C(Cc1ccccc1F)N1C[C@@H]2COC[C@]2(COc2cccnc2)C1`, for which the cytotoxicity at 10 µM came out at 9.29%.
Then `COC(=O)CN1CCN(c2nc3c(s2)c(C)nn3C)C(C)C1=O` (stereo not given), with 3.27%.
Regarding `NC(=O)c1cc2c(nc1CCOc1ccc(F)cc1)CCC2`, the cytotoxicity at 10 µM is 4.22%.
On to `COc1ccc(Br)c(C(=O)N2CCCC(c3nc(C)no3)C2)c1` (stereo not given), for which the cytotoxicity at 10 µM amounted to 7.08%.

The values are drawn from ChEMBL document CHEMBL4513216, “Probing the Open Global Health Chemical Diversity Library for Multistage-Active Starting Points for Next-Generation Antimalarials” (ACS Infect Dis, 2020).
